Assay results as given in ChEMBL document CHEMBL5344461, “ZX703: A Small-Molecule Degrader of GPX4 Inducing Ferroptosis in Human Cancer Cells” (ACS Med Chem Lett, 2024).
Active and inactive are the calls of the source. No cut-off for these calls is given here.

What was measured:
[1] = system: HT-1080; experiment: Antiproliferative activity against human HT-1080 cells assessed as inhibition of cell growth incubated for 24 hrs by CCK-8 assay; assay type: functional, cell-based; settings: for IC50: HT-1080, 24 h
Procedure, shortened: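 HT1080 cells exposed to compound for 24 h; viability read by CCK-8; IC50 from growth inhibition.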

[2] = molecular target: Protein cereblon/Phospholipid hydroperoxide glutathione peroxidase GPX4 (Homo sapiens, UniProt P36969+Q96SW2); experiment: PROTAC activity at CRBN/GPX4 (unknown origin); assay type: protein assay
[3] = molecular target: T1, von Hippel-Lindau disease tumor suppressor/Phospholipid hydroperoxide glutathione peroxidase GPX4 (Homo sapiens) (UniProt P40337+P36969); experiment: PROTAC activity at VHL/GPX4 in human HT-1080 cells assessed as induction of protein degradation at 0.2 uM measured after 12 hrs by Western blot analysis relative to control; assay type: cell-based
Procedure, shortened: (§1)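 Time course in HT1080 cells at 0.2 μM compound. GPX4 detected by Western blot. Band density was quantified by gray-scale densitometry and normalized to GAPDH.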

[4] = molecular target: T1, von Hippel-Lindau disease tumor suppressor/Phospholipid hydroperoxide glutathione peroxidase GPX4 (Homo sapiens); experiment: PROTAC activity at VHL/GPX4 in human HT-1080 cells assessed as induction of protein degradation by measuring maximal degradation at 0.06 to 5 uM by Western blot analysis relative to control; assay type: cell-based; settings: dose 0.06-5 µM
[5] = molecular target: von Hippel-Lindau disease tumor suppressor/Phospholipid hydroperoxide glutathione peroxidase GPX4 (Homo sapiens, UniProt P36969+P40337); experiment: (§2) PROTAC activity at VHL/GPX4 in human HT-1080 cells assessed as induction of protein degradation by Western blot analysis; assay type: cell-based
[6] = molecular target: T1, von Hippel-Lindau disease tumor suppressor/Phospholipid hydroperoxide glutathione peroxidase GPX4 (Homo sapiens); experiment: as §2; assay type: cell-based
[7] = molecular target: T1, von Hippel-Lindau disease tumor suppressor/Phospholipid hydroperoxide glutathione peroxidase GPX4 (Homo sapiens); experiment: PROTAC activity at VHL/GPX4 in human HT-1080 cells assessed as induction of protein degradation at 0.2 uM measured for 24 hrs by Western blot analysis; assay type: cell-based; procedure, shortened: as §1
[8] = molecular target: T1, von Hippel-Lindau disease tumor suppressor/Phospholipid hydroperoxide glutathione peroxidase GPX4 (Homo sapiens); experiment: PROTAC activity at VHL/GPX4 in human HT-1080 cells assessed as induction of protein degradation at 0.2 uM measured after 6 hrs by Western blot analysis relative to control; assay type: cell-based; procedure, shortened: as §1
[9] = molecular target: T1, von Hippel-Lindau disease tumor suppressor/Phospholipid hydroperoxide glutathione peroxidase GPX4 (Homo sapiens); experiment: PROTAC activity at VHL/GPX4 in human HT-1080 cells assessed as induction of protein degradation at 0.2 uM incubated for 12 hrs in presence of MG132 and chloroquine by Western blot analysis; assay type: cell-based
Procedure, shortened: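 HT1080 cells treated 12 h with degrader alongside MG132 (0.3 μM) and chloroquine (50 μM); chloroquine given as pretreatment. GPX4 detected by Western blot, band density quantified by gray-scale analysis.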

[10] = system: HT-1080; experiment: Induction of ROS accumulation in human HT-1080 cells at 1 uM pretreated with ferroptosis inhibitor, Fer-1 for 2 hrs followed by compound addition and further incubated for 12 hrs by DCFH-DA staining based flow cytometry analysis; assay type: functional, cell-based
Procedure, shortened: (§3)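 HT1080 cells loaded with 10 μM DCFH-DA, then treated 12 h with compound at various concentrations; intracellular ROS measured by flow cytometry. For the rescue arm, cells were pretreated 2 h with ferroptosis inhibitor Fer-1 (5 μM) and kept in its presence.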

[11] = system: HT-1080; experiment: Induction of ROS accumulation in human HT-1080 cells incubated for 12 hrs by DCFH-DA staining based flow cytometry analysis; assay type: functional, cell-based; settings: dose 0.25-1 µM; procedure, shortened: as §3

T1 sequence (P36969 whole entry, looked up): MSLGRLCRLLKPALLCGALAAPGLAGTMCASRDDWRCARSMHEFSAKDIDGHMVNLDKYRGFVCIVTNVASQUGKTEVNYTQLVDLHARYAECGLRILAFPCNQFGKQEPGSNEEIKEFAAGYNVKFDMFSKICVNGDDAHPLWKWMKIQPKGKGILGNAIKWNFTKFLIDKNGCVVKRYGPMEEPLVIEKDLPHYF
T1 sequence (P40337 whole entry, looked up): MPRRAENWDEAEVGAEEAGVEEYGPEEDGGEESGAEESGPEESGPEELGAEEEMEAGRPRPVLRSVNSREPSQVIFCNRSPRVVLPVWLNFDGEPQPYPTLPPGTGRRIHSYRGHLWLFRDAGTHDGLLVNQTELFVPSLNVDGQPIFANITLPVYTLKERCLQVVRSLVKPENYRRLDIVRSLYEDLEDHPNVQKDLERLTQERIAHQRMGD
Chain of Protein cereblon/Phospholipid hydroperoxide glutathione peroxidase GPX4 (Q96SW2 whole entry): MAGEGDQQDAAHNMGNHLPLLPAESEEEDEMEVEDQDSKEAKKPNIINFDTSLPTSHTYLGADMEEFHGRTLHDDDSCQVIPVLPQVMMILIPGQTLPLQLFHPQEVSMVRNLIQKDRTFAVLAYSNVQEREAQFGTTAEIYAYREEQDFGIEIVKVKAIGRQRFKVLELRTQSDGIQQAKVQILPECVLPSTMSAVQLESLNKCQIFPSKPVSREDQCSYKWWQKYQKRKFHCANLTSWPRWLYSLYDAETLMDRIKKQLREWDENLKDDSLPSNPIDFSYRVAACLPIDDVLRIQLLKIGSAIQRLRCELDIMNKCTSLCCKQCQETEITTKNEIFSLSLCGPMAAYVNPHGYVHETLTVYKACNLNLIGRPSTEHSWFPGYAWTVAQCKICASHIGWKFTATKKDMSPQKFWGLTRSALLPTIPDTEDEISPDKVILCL
Chain of Protein cereblon/Phospholipid hydroperoxide glutathione peroxidase GPX4 (P36969 whole entry): as the sequence (P36969 whole entry, looked up) above
Chain of von Hippel-Lindau disease tumor suppressor/Phospholipid hydroperoxide glutathione peroxidase GPX4 (P40337 whole entry): as the sequence (P40337 whole entry, looked up) above
Chain of von Hippel-Lindau disease tumor suppressor/Phospholipid hydroperoxide glutathione peroxidase GPX4 (P36969 whole entry): as the sequence (P36969 whole entry, looked up) above

Compound	IC50 [1] [µM]	other results
Cc1ncsc1-c1ccc(CNC(=O)[C@@H]2C[C@@H](O)CN2C(=O)[C@@H](NC(=O)COCCOCCOCCOCCOc2ccc(C(c3ccc(Cl)cc3)N3CCN(C(=O)c4noc(C)c4[N+](=O)[O-])CC3)cc2)C(C)(C)C)cc1 (stereo not given in full)	4.73	
Cc1ncsc1-c1ccc(CNC(=O)[C@@H]2C[C@@H](O)CN2C(=O)[C@@H](NC(=O)CCCOc2ccc(C(c3ccc(Cl)cc3)N3CCN(C(=O)c4noc(C)c4[N+](=O)[O-])CC3)cc2)C(C)(C)C)cc1 (stereo not given in full)		inhibition [1]: inactive
Cc1ncsc1-c1ccc(CNC(=O)[C@@H]2C[C@@H](O)CN2C(=O)[C@@H](NC(=O)CCOc2ccc(C(c3ccc(Cl)cc3)N3CCN(C(=O)c4noc(C)c4[N+](=O)[O-])CC3)cc2)C(C)(C)C)cc1 (stereo not given in full)	2.17	
Cc1ncsc1-c1ccc(CNC(=O)[C@@H]2C[C@@H](O)CN2C(=O)[C@@H](NC(=O)CCCCCOc2ccc(C(c3ccc(Cl)cc3)N3CCN(C(=O)c4noc(C)c4[N+](=O)[O-])CC3)cc2)C(C)(C)C)cc1 (stereo not given in full)	2.29	
Cc1ncsc1-c1ccc(CNC(=O)[C@@H]2C[C@@H](O)CN2C(=O)[C@@H](NC(=O)CCCCCCCCCCOc2ccc(C(c3ccc(Cl)cc3)N3CCN(C(=O)c4noc(C)c4[N+](=O)[O-])CC3)cc2)C(C)(C)C)cc1 (stereo not given in full)	0.889	
Cc1onc(C(=O)N2CCN(C(c3ccc(Cl)cc3)c3ccc(Cl)cc3)CC2)c1[N+](=O)[O-]	0.153	
Cc1ncsc1-c1ccc([C@H](C)NC(=O)[C@@H]2C[C@@H](O)CN2C(=O)[C@@H](NC(=O)CCCCCCCCCOc2ccc(C(c3ccc(Cl)cc3)N3CCN(C(=O)c4noc(C)c4[N+](=O)[O-])CC3)cc2)C(C)(C)C)cc1 (stereo not given in full)	1.21	
O=C1CCC(N2C(=O)c3cccc(NCCOCCOCCOCCn4cc(COc5ccc(N(C(=O)CCl)C(C(=O)NCCc6ccccc6)c6cccs6)cc5Cl)nn4)c3C2=O)C(=O)N1 (stereo not given)		EC50 [2]: 0.2 µM
Cc1ncsc1-c1ccc(CNC(=O)[C@@H]2C[C@@H](O)CN2C(=O)[C@@H](NC(=O)CCCCCCCCCCCOc2ccc(C(c3ccc(Cl)cc3)N3CCN(C(=O)c4noc(C)c4[N+](=O)[O-])CC3)cc2)C(C)(C)C)cc1 (stereo not given in full)	2.35	
Cc1ncsc1-c1ccc(CNC(=O)[C@@H]2C[C@@H](O)CN2C(=O)[C@@H](NC(=O)CCCCCCOc2ccc(C(c3ccc(Cl)cc3)N3CCN(C(=O)c4noc(C)c4[N+](=O)[O-])CC3)cc2)C(C)(C)C)cc1 (stereo not given in full)	1.36	
Cc1ncsc1-c1ccc(CNC(=O)[C@@H]2C[C@@H](O)CN2C(=O)[C@@H](NC(=O)CCCCCCCOc2ccc(C(c3ccc(Cl)cc3)N3CCN(C(=O)c4noc(C)c4[N+](=O)[O-])CC3)cc2)C(C)(C)C)cc1 (stereo not given in full)	1.69	
Cc1ncsc1-c1ccc(CNC(=O)[C@@H]2C[C@@H](O)CN2C(=O)[C@@H](NC(=O)CCCCCCCCOc2ccc(C(c3ccc(Cl)cc3)N3CCN(C(=O)c4noc(C)c4[N+](=O)[O-])CC3)cc2)C(C)(C)C)cc1 (stereo not given in full)	0.767	
Cc1ncsc1-c1ccc(CNC(=O)[C@@H]2C[C@@H](O)CN2C(=O)[C@@H](NC(=O)COCCOc2ccc(C(c3ccc(Cl)cc3)N3CCN(C(=O)c4noc(C)c4[N+](=O)[O-])CC3)cc2)C(C)(C)C)cc1 (stereo not given in full)	1.83	
Cc1ncsc1-c1ccc(CNC(=O)[C@@H]2C[C@@H](O)CN2C(=O)[C@@H](NC(=O)CCCCOc2ccc(C(c3ccc(Cl)cc3)N3CCN(C(=O)c4noc(C)c4[N+](=O)[O-])CC3)cc2)C(C)(C)C)cc1 (stereo not given in full)	1.54	
Cc1ncsc1-c1ccc(CNC(=O)[C@@H]2C[C@@H](O)CN2C(=O)[C@@H](NC(=O)COc2ccc(C(c3ccc(Cl)cc3)N3CCN(C(=O)c4noc(C)c4[N+](=O)[O-])CC3)cc2)C(C)(C)C)cc1 (stereo not given in full)	2.14	
Cc1ncsc1-c1ccc(CNC(=O)[C@@H]2C[C@@H](O)CN2C(=O)[C@@H](NC(=O)COCCOCCOCCOc2ccc(C(c3ccc(Cl)cc3)N3CCN(C(=O)c4noc(C)c4[N+](=O)[O-])CC3)cc2)C(C)(C)C)cc1 (stereo not given in full)	3.24	
Cc1ncsc1-c1ccc(CNC(=O)[C@@H]2C[C@@H](O)CN2C(=O)[C@@H](NC2CC3(CCN(C(=O)COc4ccc(C(c5ccc(Cl)cc5)N5CCN(C(=O)c6noc(C)c6[N+](=O)[O-])CC5)cc4)CC3)C2)C(C)(C)C)cc1 (stereo not given in full)	1.35	
Cc1ncsc1-c1ccc(CNC(=O)[C@@H]2C[C@@H](O)CN2C(=O)[C@@H](NC(=O)CN2CCN(CC3CCN(C(=O)COc4ccc(C(c5ccc(Cl)cc5)N5CCN(C(=O)c6noc(C)c6[N+](=O)[O-])CC5)cc4)CC3)CC2)C(C)(C)C)cc1 (stereo not given in full)	4.76	
Cc1ncsc1-c1ccc(CNC(=O)[C@@H]2C[C@@H](O)CN2C(=O)[C@@H](NC(=O)COCCOCCOc2ccc(C(c3ccc(Cl)cc3)N3CCN(C(=O)c4noc(C)c4[N+](=O)[O-])CC3)cc2)C(C)(C)C)cc1 (stereo not given in full)	2.07	
Cc1ncsc1-c1ccc(CNC(=O)[C@@H]2C[C@@H](O)CN2C(=O)[C@@H](NC(=O)CCCCCCCCCOc2ccc(C(c3ccc(Cl)cc3)N3CCN(C(=O)c4noc(C)c4[N+](=O)[O-])CC3)cc2)C(C)(C)C)cc1 (stereo not given in full)	0.435	Activity [3]: > 80%; Emax [4]: 86%; EC50 [5]: 0.135 µM; Activity [6]: Dose-Dependent Effect; Activity [7]: Active; Activity [8]: 50%; Activity [9]: inactive; Activity [10]: inactive; Activity [11]: Dose-Dependent Effect
Cc1ncsc1-c1ccc(CNC(=O)[C@@H]2C[C@@H](O)CN2C(=O)[C@@H](NC(=O)C2CCN(CC3CCN(C(=O)COc4ccc(C(c5ccc(Cl)cc5)N5CCN(C(=O)c6noc(C)c6[N+](=O)[O-])CC5)cc4)CC3)CC2)C(C)(C)C)cc1 (stereo not given in full)	4.45	
